Measurements of several laboratories.
Target: Myosin light chain kinase, smooth muscle (MYLK, Homo sapiens, UniProt Q15746)

With `CCN(CC)c1ccc(C2=NNC(=O)CC2C)cc1[N+](=O)[O-]` (centres unmarked) the remaining activity was 90% (enzyme activity, inhibitor; 10 µM).
`C[S+]([O-])c1ccc(-c2nc(-c3ccncc3)c(-c3ccc(F)cc3)[nH]2)cc1` (centres unmarked) has a remaining signal of 101% (cell-free assay; 0.5 µM).
For `C[C@H](c1ccc(F)cc1)N(Cc1cccc(C(=O)O)c1)C(=O)c1cnc2ccccc2c1`, the remaining binding was 76% (cell-free assay, competition with immobilised ligand; 1 µM).
With `CN(c1ncccc1CNc1nc(Nc2ccc3c(c2)CC(=O)N3)ncc1C(F)(F)F)S(C)(=O)=O` the inhibition was 16.6% (enzyme activity, inhibitor; 1 µM).
With `O=C1Nc2ccc(Cl)cc2C1=Cc1cc(Cl)c(O)c(Cl)c1` the remaining signal was 62.3% (cell-free assay; 0.5 µM).
`COc1ccc2c(c1)O[C@@H](c1ccc(OC)c(OC)c1)C[C@H]2NC(=O)C1(c2ccc3c(c2)OC(F)(F)O3)CC1` has a remaining binding of 85% (cell-free assay, competition with immobilised ligand; 1 µM).
`CC(C)(C)c1nc(-c2cccc(NS(=O)(=O)c3c(F)cccc3F)c2F)c(-c2ccnc(N)n2)s1` has a remaining activity of 74% (enzyme activity, inhibitor, radiometric; 1 µM).
`O=C(Nc1ccc(Oc2ccc(F)cc2)cc1)N1CCc2ncccc2[C@H]1c1ccc(F)cc1` has a remaining binding of 100% (cell-free assay, competition with immobilised ligand; 1 µM).
`O=C1NC(=O)c2cc(Nc3ccc(F)cc3)c(Nc3ccc(F)cc3)cc21` gave a remaining signal of 100% (cell-free assay; 0.5 µM).
The inhibition of `CCN1CCN(Cc2ccc(NC(=O)c3ccc(C)c(Oc4ccnc5[nH]ccc45)c3)cc2C(F)(F)F)CC1` is reported as -23.4% (target engagement in cells, inhibitor, chemoproteomics; Huh-7; 1 µM).
The remaining activity of `CC(C)(O)[C@H]1CC[C@H](Nc2ccc3ncc(-c4cccc(C(F)(F)F)c4)n3n2)CC1` is reported as 99.8% (enzyme activity, inhibitor; 1 µM).
With `O=C(Nc1cnn(-c2csc(C(=O)NC3COC3)c2)c1)Nc1c(F)cccc1Cl` the remaining activity was 95.9% (enzyme activity, inhibitor; 5 µM).
With `COc1cc(Nc2cnc(C#N)c(O[C@H](C)CN(C)C)n2)ncc1-c1cnn(C)c1` the remaining activity was 103% (enzyme activity, inhibitor, radiometric; 10 µM).
`CO[C@H]1CC[C@H](CNc2ccc(S(=O)(=O)NC(=O)c3ccc(N4CCN(CC5=C(c6ccc(Cl)cc6)CC(C)(C)CC5)CC4)cc3Oc3cnc4[nH]ccc4c3)cc2[N+](=O)[O-])CC1` has a remaining binding of 50% (cell-free assay, competition with immobilised ligand; 1 µM).
`FC(F)c1nc2ccccc2n1-c1nc(N2CCOCC2)nc(N2CCOCC2)n1` gave a remaining activity of 91% (enzyme activity, inhibitor; 10 µM).
The inhibition of `Cn1cncc1C1=CN(c2ncnc3[nH]cnc23)CCS1` is reported as 18.2% (enzyme activity, inhibitor, radiometric; 50 nM).
`CC(=O)Nc1c(C(C)=O)c(=O)n(C)c2nc(-c3ccc(Cl)cc3Cl)c(-c3ccc(Cl)cc3)cc12` gave a remaining binding of 100% (cell-free assay, competition with immobilised ligand; 1 µM).
For `Nc1ncnc2occ(-c3ccc(NC(=O)Nc4cc(C(F)(F)F)ccc4F)cc3)c12`, the remaining activity was 42% (enzyme activity, inhibitor; 20 µM).
With `CNC(=O)Nc1ccc2c(c1)[C@@]1(CC2)OC(=O)N(CC(=O)N(Cc2ccc(F)cc2)[C@@H](C)C(F)(F)F)C1=O` the remaining binding was 88% (cell-free assay, competition with immobilised ligand; 1 µM).
The remaining binding of `C[C@@H]1CCN(c2nccc(-c3cnn4ncccc34)n2)C1` is reported as 92% (binding; 1 µM).
`COc1cc(Cl)c(C(=O)N[C@@H](CN[C@H]2CC[C@@H](N)CC2)Cc2ccc(C#N)cc2)cc1-c1ccc(CN[C@H](C)c2ccc(C)cc2)o1` has a remaining activity of 95% (enzyme activity, inhibitor; 1 µM).
For `Cn1cnc(Br)c1C1=CN(c2ncnc3[nH]cnc23)CCS1`, the inhibition was 33.5% (enzyme activity, inhibitor, radiometric; 50 nM).
`N#CCCc1ccc2c(c1)-c1[nH]c3ccc([N+](=O)[O-])cc3c1CC(=O)N2` has a remaining signal of 95.2% (cell-free assay; 0.5 µM).
`Cc1c(NC(=O)c2cc(C(N)=O)nc3cc(F)ccc23)c(C(F)(F)F)nn1Cc1ccc(C#N)cc1` has a remaining binding of 65% (binding, competition with immobilised ligand; 1 µM).
`Cn1c2c(Cl)c(Cl)ccc2c2cc[nH]c(=O)c21` has a ΔTm of 2.4 °C (thermal stability, DSF; 10 µM).
For `Nc1nc(Nc2ccccc2)sc1C(=O)c1c(F)cccc1F`, the remaining activity was 29% (enzyme activity, inhibitor; 10 µM).
